Data set [1] has as its target Glutathione S-transferase P (Homo sapiens) (UniProt P09211). In words: Specific activity of human Glutathione S-transferase P at 50 uM by spectrophotometric analysis in presence of glutathione. Summed up: (§1)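 Reaction of 1 mL held 0.1 M phosphate buffer pH 7.4, 1 mM GSH, 50 μM compound and a catalytic amount of GST. GSTA1-1 and GSTM1-1 were purified recombinant enzymes; GSTP1-1 was purified in-house. Enzymes were first checked for activity with CDNB. Reaction started by adding compound, and the absorbance decrease at its maximum was followed at 37 °C. Specific activity came from the change in extinction coefficient.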

For data set [2] the target is unchanged. In words: Specific activity of human Glutathione S-transferase P at 50 uM by spectrophotometric analysis in presence of glutathione relative to O2-(2,4-dinitrophenyl) 1-[(4-ethoxycarbonyl)piperazin-1-yl]diazen-1-ium-1,2-diolate. In a few lines: as §1
For data set [3], the target named is T1, Glutathione S-transferase A1 (Homo sapiens) (UniProt P08263).
T1 sequence (whole entry): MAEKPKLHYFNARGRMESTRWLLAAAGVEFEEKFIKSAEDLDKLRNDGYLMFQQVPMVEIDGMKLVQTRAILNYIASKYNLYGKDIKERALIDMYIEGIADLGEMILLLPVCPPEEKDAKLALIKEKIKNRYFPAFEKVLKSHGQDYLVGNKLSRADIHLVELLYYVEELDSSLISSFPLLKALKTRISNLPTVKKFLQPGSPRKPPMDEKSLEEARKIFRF
As to the kind of experiment: Specific activity of human recombinant Glutathione S-transferase A1 at 50 uM by spectrophotometric analysis in presence of glutathione. Summed up:
as §1

In data set [4] the target is T1, Glutathione S-transferase A1 (Homo sapiens). In words: Specific activity of human recombinant Glutathione S-transferase A1 at 50 uM by spectrophotometric analysis in presence of glutathione relative to O2-(2,4-dinitrophenyl) 1-[(4-ethoxycarbonyl)piperazin-1-yl]diazen-1-ium-1,2-diolate. In a few lines:
as §1

In data set [5] the target is T2, Glutathione S-transferase Mu 1 (Homo sapiens) (UniProt P09488).
T2 sequence (whole entry): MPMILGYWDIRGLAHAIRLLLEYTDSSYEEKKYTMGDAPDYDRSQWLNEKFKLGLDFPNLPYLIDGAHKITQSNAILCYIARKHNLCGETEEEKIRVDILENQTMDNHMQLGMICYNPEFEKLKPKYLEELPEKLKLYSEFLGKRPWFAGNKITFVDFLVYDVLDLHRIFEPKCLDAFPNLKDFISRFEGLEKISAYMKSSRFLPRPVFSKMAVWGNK
As to the kind of experiment: Specific activity of human recombinant Glutathione S-transferase Mu 1 at 50 uM by spectrophotometric analysis in presence of glutathione. Summed up: as §1

Data set [6] concerns the target T2, Glutathione S-transferase Mu 1 (Homo sapiens). In words: Specific activity of human recombinant Glutathione S-transferase Mu 1 at 50 uM by spectrophotometric analysis in presence of glutathione relative to O2-(2,4-dinitrophenyl) 1-[(4-ethoxycarbonyl)piperazin-1-yl]diazen-1-ium-1,2-diolate. In a few lines: as §1
The nature of data set [7]: Stability assessed as nitric oxide release in 0.1 M phosphate buffer at pH 7.4 at 100 to 150 nM measured per mole in presence of glutathione by chemiluminescence analysis. The format is physicochemical.
Data set [8] in a line: Chemical stability assessed as half life in 0.1 M phosphate buffer at 33 uM at pH 7.4 in presence of glutathione. The settings on record: gsh, pH 7.4, 33 µM. The data set is classed as physicochemical.
Data set [9] deals with HL-60. In words: Antiproliferative activity against human HL-60 cells after 72 hrs by MTT assay. The format is functional, cell-based. The settings on record: HL-60, 72 h. Summed up: (§2)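 MTT (CellTiter 96) proliferation assay. Seeded at 10⁴ per well and grown 24 h, then given rising compound concentrations in PBS (from 10 mM DMSO stocks) for 72 h. Six repeats per concentration, at least two independent experiments; IC50 reported.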
Background: Tetrazolium assays rely on reduction of a dye to a coloured formazan, in cell work by metabolically active cells.

Data set [10] concerns U-937. In words: Antiproliferative activity against human U937 cells after 72 hrs by MTT assay. The data set is classed as functional, cell-based. Particulars: U-937, 72 h. Summed up: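 Cells seeded at 10⁴ per well and grown 24 h, then exposed 72 h to increasing drug concentrations diluted in PBS from 10 mM DMSO stocks. Growth read by MTT assay. Six repeats per concentration, at least two independent experiments; IC50 reported.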

Data set [11] can be described thus: Antiproliferative activity against human H441 cells after 72 hrs by MTT assay. The data set is classed as functional, cell-based. Particulars: NCI-H441, 72 h.
For data set [12], the system named is A549. In words: Antiproliferative activity against human A549 cells after 72 hrs by MTT assay. The format is functional, cell-based. The settings on record: A549, 72 h. Summed up:
as §2

A short description of data set [13]: Antiproliferative activity against human HCT 116 cells after 72 hrs by MTT assay. The format is functional, cell-based. The settings on record: HCT-116, 72 h.
Data set [14] concerns HCT-15. As to the kind of experiment: Antiproliferative activity against human HCT-15 cells after 72 hrs by MTT assay. The data set is classed as functional, cell-based. The settings on record: HCT-15, 72 h.
The test system of data set [15] is OVCAR-3. As to the kind of experiment: Antiproliferative activity against human OVCAR-3 cells after 72 hrs by MTT assay. The settings on record: OVCAR-3, 72 h. The data set is classed as functional, cell-based.
The subject of data set [16] is PC-3. As to the kind of experiment: Antiproliferative activity against human PC-3 cells after 72 hrs by MTT assay. The data set is classed as functional, cell-based. The settings on record: PC-3, 72 h. Summed up: as §2
A short description of data set [17]: Antiproliferative activity against human H1395 cells after 72 hrs by MTT assay. The format is functional, cell-based. Particulars: NCI-H1395, 72 h.
The nature of data set [18]: Antiproliferative activity against human H838 cells after 72 hrs by MTT assay. The data set is classed as functional, cell-based. Particulars: NCI-H838, 72 h.
Data set [19] relates to HT-29. As to the kind of experiment: Antiproliferative activity against human HT-29 cells after 72 hrs by MTT assay. The format is functional, cell-based. Particulars: HT-29, 72 h.
The subject of data set [20] is Caco-2. In words: Antiproliferative activity against human Caco-2 cells after 72 hrs by MTT assay. The format is functional, cell-based. Particulars: Caco-2, 72 h.
Data set [21] concerns OVCAR-5. As to the kind of experiment: Antiproliferative activity against human OVCAR5 cells after 72 hrs by MTT assay. The format is functional, cell-based. Particulars: OVCAR-5, 72 h.
Data set [22] deals with TK-10. In words: Antiproliferative activity against human TK-10 cells after 72 hrs by MTT assay. The data set is classed as functional, cell-based. The settings on record: TK-10, 72 h.
Data set [23] is described as follows: Antiproliferative activity against human 786O cells after 72 hrs by MTT assay. The data set is classed as functional, cell-based. Particulars: 786-0, 72 h.
Data set [24] is described as follows: Antiproliferative activity against human UO-30 cells after 72 hrs by MTT assay. The data set is classed as functional, cell-based. The settings on record: UO-30, 72 h.
A short description of data set [25]: Antiproliferative activity against HREpC cells after 72 hrs by MTT assay. The format is cell-based. Particulars: Homo sapiens. Summed up: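 Seeded at 10⁴ per well and grown 24 h before dosing. Compounds came from 10 mM DMSO stocks and were diluted in PBS to increasing concentrations. Exposure was 72 h, with MTT growth read-out. Six repeats per concentration, at least two independent experiments; IC50.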

The nature of data set [26]: Antiproliferative activity against human BJ-5ta cells after 72 hrs by MTT assay. The settings on record: hTERT-BJ. The format is cell-based. In a few lines: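 10⁴ cells per well, allowed 24 h growth, then exposed 72 h to increasing concentrations added in PBS from 10 mM DMSO stocks. MTT proliferation read-out. Each concentration in six repeats, at least two independent experiments; IC50.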

Some results are limits rather than exact numbers.

Chain of Glutathione S-transferase P (Homo sapiens) (P09211 2-210 limits assumed): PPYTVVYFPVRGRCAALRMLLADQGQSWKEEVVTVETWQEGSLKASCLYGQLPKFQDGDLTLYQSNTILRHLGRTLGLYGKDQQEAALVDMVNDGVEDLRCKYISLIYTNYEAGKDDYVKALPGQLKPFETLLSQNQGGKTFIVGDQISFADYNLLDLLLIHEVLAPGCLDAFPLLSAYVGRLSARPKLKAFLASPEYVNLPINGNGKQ

In the case of `CCOC(=O)N1CCCN(/[N+]([O-])=N/Oc2ccc([N+](=O)[O-])cc2[N+](=O)[O-])CC1`, the Activity in data set [1] came out at 0.16 µmol/min/mg; in data set [2], 0.12; in data set [3], 16.8 µmol/min/mg; in data set [4], 0.25; in data set [5] it was 38 µmol/min/mg; in [6], 0.3.

In the case of `CCOC(=O)N1CC(C)N(/[N+]([O-])=N/Oc2ccc([N+](=O)[O-])cc2[N+](=O)[O-])CC1C` (stereo unspecified), the Activity amounted to 0.14 µmol/min/mg in data set [1]; 0.1 in data set [2]; 17.6 µmol/min/mg in [3]; 0.27 in data set [4]; 49 µmol/min/mg in [5]; 0.39 in data set [6].

Take `COC(=O)N1CCN(/[N+]([O-])=N/Oc2ccc([N+](=O)[O-])cc2[N+](=O)[O-])CC1`: the Activity stood at 0.98 µmol/min/mg in data set [1]; 0.72 in data set [2]; 45.1 µmol/min/mg in data set [3]; 0.68 in data set [4]; 102 µmol/min/mg in data set [5]; 0.81 in data set [6].

Regarding `CCOC(=O)N1CCN(/[N+]([O-])=N/Oc2ccc([N+](=O)[O-])cc2[N+](=O)[O-])C(C)C1` (stereo unspecified), the Activity in data set [1] amounted to 0.88 µmol/min/mg; in data set [2] it was 0.65; in data set [3] it was 47 µmol/min/mg; in data set [4] it was 0.71; in data set [5], 110 µmol/min/mg; in [6] it was 0.87.

By IC50 is commonly meant the concentration needed to halve the response being measured. Read a high IC50 as lower potency. Consider `CCOC(=O)N1C(C)CN(/[N+]([O-])=N/Oc2ccc([N+](=O)[O-])cc2[N+](=O)[O-])CC1C` (stereo unspecified), for which the Activity in [7] was 1.75 mol/mol; in [1] it was 1.17 µmol/min/mg; in [2] it was 0.86; in data set [3], 70.3 µmol/min/mg; in data set [4], 1.06; in [5], 172 µmol/min/mg. Besides, the Activity in data set [6] amounted to 1.36. Besides, in [8], the t1/2 was found to be 26 min. Moreover, the IC50 in [9] was 4700 nM; in data set [10], 4900 nM; in [11] it was 8100 nM; in [12] it was over 10000 nM; in [13], 9500 nM; in data set [14], 8200 nM. The IC50 was 4900 nM in [15] and over 10000 nM in data set [16].

Turning to `CCOC(=O)N1CCN(/[N+]([O-])=N/Oc2ccc([N+](=O)[O-])cc2[N+](=O)[O-])CC1C` (stereo unspecified), the Activity was 1.15 µmol/min/mg in [1]; 0.85 in [2]; 55.5 µmol/min/mg in [3]; 0.84 in data set [4]; 112 µmol/min/mg in data set [5]; 0.89 in [6].

For the compound `CCCOC(=O)N1CCN(/[N+]([O-])=N/Oc2ccc([N+](=O)[O-])cc2[N+](=O)[O-])CC1`, the Activity in data set [7] was found to be 2 mol/mol; in data set [1], 1.2 µmol/min/mg; in data set [2] it was 0.88; in [3], 59 µmol/min/mg; in [4], 0.89; in [5] it was 126 µmol/min/mg. In addition, the Activity in data set [6] came to 1. Also, the t1/2 in data set [8] was 27 min. The IC50 is 1400 nM in data set [9]; 700 nM in [10]; 2400 nM in data set [11]; 2400 nM in data set [12]; 1500 nM in data set [13]; 1300 nM in data set [14]. In addition, in data set [16], the IC50 was 2000 nM.

For `CCOC(=O)N1CCN(/[N+]([O-])=N/Oc2ccc([N+](=O)[O-])cc2[N+](=O)[O-])CC1`, the Activity in data set [7] came out at 1.7 mol/mol; in data set [1], 1.36 µmol/min/mg; in [2], 1; in data set [3] it was 66.3 µmol/min/mg; in data set [4], 1; in [5] it was 126 µmol/min/mg. In [6], the Activity worked out at 1. Besides, the IC50 in data set [9] is 200 nM; in data set [10] it was 300 nM; in [11], 1000 nM; in [12] it was 1500 nM; in [13] it was 700 nM; in data set [14], 600 nM. Besides, the IC50 was determined as 800 nM in [15]; 1100 nM in data set [16]; 800 nM in data set [17]; 4300 nM in [18]; 800 nM in data set [19]; 2600 nM in data set [20]. Further, the IC50 worked out at 1000 nM in data set [21]; 500 nM in data set [22]; 800 nM in [23]; 900 nM in [24]; 11300 nM in [25]; 10000 nM in data set [26].

(Values after ChEMBL document CHEMBL1142542, “Synthesis, mechanistic studies, and anti-proliferative activity of glutathione/glutathione S-transferase-activated nitric oxide prodrugs” (Bioorg Med Chem, 2008).)
